Test results reported in PMC5403476 (International Journal of Molecular Medicine, 2017).
Residues, ends and D or L forms follow the SMILES beside them.

How the values were obtained:
Type in all cases: cell-based, human
[1] = test system: intracellular ROS in Ang II-stimulated EA.hy926 cells; experiment: Intracellular ROS generation; conditions: Ang II alone (1 µM, 30 min), compared with the untreated cells
In short: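 Cells were seeded for 24 h, then pre-treated with test compound for 30 min. Ang II (1 µM) was added for a further 30 min at 37°C. Cells were loaded with 40 µM carboxy-DCFH-DA, and DCF fluorescence plus DAPI were imaged by fluorescence microscopy.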

[2] = test system: iNOS expression in Ang II-stimulated EA.hy926 cells; experiment: iNOS expression by western blot; conditions: 24 h
In short: (§1)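 Ang II-stimulated EA.hy926 cells were lysed for 60 min in Tris/EDTA/NP-40 buffer with phosphatase and protease inhibitors, and protein was measured by BCA. Each lane took 40 µg protein on SDS-PAGE, transferred to nitrocellulose and blocked 2 h in 5% milk/TBS-T. Primary antibodies (1:1,000) were applied overnight at 4°C and secondaries at 1:3,000, with ECL detection and densitometry. Data are mean ± SD, at least 3 experiments.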

[3] = test system: ERK phosphorylation in EA.hy926 cells; experiment: Phosphorylation of ERK by western blot; conditions: 30 min
In short: as §1

[4] = test system: NO production in Ang II-stimulated EA.hy926 cells; experiment: NO production; conditions: Ang II alone (1 µM, 24 h), compared with the untreated cells
In short: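 EA.hy926 cells were incubated with test compound and Ang II for 24 h. Nitrite in the medium was taken as the NO indicator. Medium was mixed 1:1 with Griess reagent (1% sulfanilamide, 0.1% naphthylethylenediamine dihydrochloride in 2.5% phosphoric acid) for 10 min at room temperature and read at 540 nm, with fresh medium as blank. Data are mean ± SD, at least 3 experiments.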

[5] = test system: p38 MAPK phosphorylation in EA.hy926 cells; experiment: Phosphorylation of p38 MAPK by western blot; conditions: 30 min
In short: as §1

[6] = test system: ET-1 expression in Ang II-stimulated EA.hy926 cells; experiment: ET-1 expression by western blot; conditions: 24 h
In short: as §1

[7] = test system: JNK phosphorylation in EA.hy926 cells; experiment: Phosphorylation of JNK by western blot; conditions: 30 min
In short: as §1

[8] = test system: EA.hy926 cells; experiment: Cell viability by MTT assay; conditions: 62.5, 125 and 250 µM, up to 250 µM; presence or absence of Ang II (1 µM); 24 h
In short: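 EA.hy926 cells were grown in DMEM with 10% FBS, penicillin and streptomycin at 37°C in 5% CO2. Cells were treated with Ang II (1 µM) plus test compound (62.5, 125 or 250 µM) for 24 h at 37°C, then with MTT for 4 h. Plates were spun and formazan was dissolved in DMSO, read at 540 nm. Data are mean ± SD of at least 3 experiments, compared by unpaired t-test.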

Compound | ROS fluorescence intensity, Ang II alone [1] | iNOS expression, Ang II alone [2] | phosphorylated ERK, Ang II alone [3] | NO generation, Ang II alone [4] | phosphorylated p38 MAPK, Ang II alone [5] | ET-1 expression, Ang II alone [6] | phosphorylated JNK, Ang II alone [7] | cytotoxic effect (MTT) [8]
angiotensin II (DRVYIHPF; Angiotensin-2; UniProt P01019 25-32, looked up) [Ang II] | increased markedly | markedly increased | elevated | markedly induced NO generation | elevated | markedly increased | elevated | –
CSCC[C@H](NC(=O)[C@@H](N)[C@@H](C)O)C(=O)N[C@@H](CCC(=O)O)C(=O)N1CCC[C@H]1C(=O)NCC(=O)N[C@@H](CCCCN)C(=O)N1CCC[C@H]1C(=O)O [purified peptide, Thr-Met-Glu-Pro-Gly-Lys-Pro] (H-TMEPGKP-OH) | – | – | – | – | – | – | – | No significant toxic effects
